Source: ChEMBL document CHEMBL1129584, “3,3-Dialkyl- and 3-alkyl-3-benzyl-substituted 2-pyrrolidinones: a new class of anticonvulsant agents” (J Med Chem, 1996)

Columns and labels:
[1] = target: GABA-A receptor; anion channel; assay: Binding affinity for Gamma-aminobutyric acid A receptor from rat brain in the presence of radioligand [35S]- TBPS
Summary of the method: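 [35S]TBPS displacement in rat brain membranes (picrotoxin site of GABA-A receptors). Compounds dissolved in DMSO, final DMSO ≤2.5%. IC50 from at least three experiments in triplicate, mean ± SEM.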

[2] = Neurotoxicity in mice was assessed by rotarod test; assay type: toxicity; conditions: mouse, in vivo
Mus musculus [3] = species: Mus musculus; assay: Anticonvulsant activity in mice against maximal electroshock (MES) induced tonic hindlimb seizures; assay type: functional
Summary of the method: (§1)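 At least four groups of six mice each. Where these could not be calculated, the […] and lowest all-protected doses are given instead.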

[4] = target: T1, GABA-A receptor; anion channel (Rattus norvegicus) (UniProt O09028+P15431+P18506+P18508+P19969+P20236+P23574+P23576+P28471+P28473+P30191+P62813+P63079+P63138+Q91ZM7+Q9ES14); assay: Antagonism (300 uM) induced potentiation of 3 uM Gamma-aminobutyric acid A receptor mediated current by picrotoxin antagonist (alpha-IMGBL) at a dose 3 mM on 5 rat brain cells; assay type: functional, tissue-based; set-up: scale not given: the % may be the effect or the level left
Mus musculus [5] = species: Mus musculus; assay: Anticonvulsant activity in mice against pentylenetetrazole (PTZ) induced clonic seizures; assay type: functional; summary of the method: as §1
[6] = Protective index, measure of ratio of TD50 and ED50; assay type: functional
Summary of the method: (§2)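 Protective index calculated as TD50 (rotorod) divided by ED50 in the PTZ or MES mouse seizure test.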

[7] = target: T1, GABA-A receptor; anion channel (Rattus norvegicus); assay: Induced percentage potentiation of 3 uM GABA-mediated current at rat brain Gamma-aminobutyric acid A receptor (8 cells); assay type: functional
[8] = Protective index, measure of ratio of TD50 and ED50 of PTZ; assay type: functional; summary of the method: as §2
[9] = target: T1, GABA-A receptor; anion channel (Rattus norvegicus); assay: Induced percentage potentiation of 3 uM GABA-mediated current at rat brain Gamma-aminobutyric acid A receptor (8 cells) at 1 mM in the presence of 3 mM alpha-IMGBL (picrotoxin antagonist); assay type: functional
[10] = Protective index, measure of ratio of TD50 and ED50 of MES; assay type: functional; summary of the method: as §2

Structure (SMILES) | IC50 [1] [mM] | TD50 [2] [mg/kg] | further results
CC1(C)CCNC1=O | 32.4 | > 600 | ED50 (Mus musculus [3]): > 600 mg/kg
CCC1(Cc2ccccc2)CCNC1=O (stereo unspecified) | – | – | Activity [4]: 98%
CCC1(c2ccccc2)C(=O)NC(=O)NC1=O [PHENOBARBITAL] | – | – | ED50 (Mus musculus [5]): 22 mg/kg; PI [6]: 4
CCC1(CC)CCNC1=O | 5.81 | 260 | Activity [7]: 137%; PI [8]: 5.65; Activity [9]: 108%
CCCC(CCC)C(=O)O [VALPROIC ACID] | – | – | ED50 (Mus musculus [5]): 133 mg/kg; PI [6]: 2.12
CC1(Cc2ccccc2)CCNC1=O (stereo unspecified) | 0.85 | – | –
O=C1CCCN1 [2-PYRROLIDONE] | – | > 900 | –
CC(C)(C)C1(C)CCNC1=O (stereo unspecified) | 3.26 | > 300 | –
O=C1NCCC12CCCC2 | 12.1 | 307 | –
O=C1CCCS1 [THIOBUTYROLACTONE] | 0.33 | – | –
CCC1(C)CC(=O)NC1=O (stereo unspecified) [ETHOSUXIMIDE] | – | – | ED50 (Mus musculus [5]): 161 mg/kg; PI [6]: 2.35
CCC1CCNC1=O (stereo unspecified) | 48.1 | – | –
CCC1(C)CCNC1=O (stereo unspecified) | 12.1 | – | –
CC1CCNC1=O (stereo unspecified) | – | > 900 | –
CC(C)C1(C)CCNC1=O (stereo unspecified) | 6.86 | – | –
CCC1(C(C)C)CCNC1=O (stereo unspecified) | 2.62 | 207 | –
O=C1NCCC1Cc1ccccc1 (stereo unspecified) | 2.44 | 144 | PI [10]: 3.51
